A short description of data set [1]: Retention time of the compound by reverse-phase HPLC method. Type of data set: physicochemical. An outline of the steps: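 Analytical reverse-phase HPLC on a C18 column (Jupiter 5U C18 300A), 10–40% acetonitrile with 0.1% TFA linear over 30 min at 1 mL/min, UV detection at 220 and 280 nm.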
For the next data set, the target named is Melanocortin receptor 4 (Homo sapiens, UniProt P32245). The data set is described as follows: Displacement of Eu-DTPA-NDP-a-MSH chelate from human melanocortin-4 receptor expressed in HEK293 cells after 1 hr by competitive DELFIA assay. Type of data set: cell-based. An outline of the steps:
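HEK293 cells stably carrying hMC4R (pcDNA3.1) were grown in DMEM plus 10% FBS, seeded at 12,000 cells/well and cultured 3 days. Whole cells were competed with unlabeled ligand against 10 nM (final) Eu-DTPA-NDP-α-MSH in binding medium (DMEM, 1 mM 1,10-phenanthroline, bacitracin, leupeptin, 0.3% BSA) for 1 h at 37 °C, in quadruplicate. EC50 and Hill slope came from variable-slope sigmoidal fits.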

Chain of Melanocortin receptor 4 (P32245 whole entry): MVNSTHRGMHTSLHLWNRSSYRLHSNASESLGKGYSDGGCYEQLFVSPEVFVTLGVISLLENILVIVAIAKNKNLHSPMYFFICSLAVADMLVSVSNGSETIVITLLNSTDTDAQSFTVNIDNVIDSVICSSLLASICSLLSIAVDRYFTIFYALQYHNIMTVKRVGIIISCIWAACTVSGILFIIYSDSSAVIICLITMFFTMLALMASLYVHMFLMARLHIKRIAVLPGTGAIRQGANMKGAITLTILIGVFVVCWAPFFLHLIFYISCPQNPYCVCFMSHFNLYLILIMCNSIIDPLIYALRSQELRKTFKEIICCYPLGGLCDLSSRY

Compound `CCCC[C@H](NC(C)=O)C(=O)N[C@H]1CC(=O)NCCCC[C@@H](C(=O)NCCCOCCOCCOCCCNC(=O)COCC(=O)N2CCC[C@H]2C(=O)NCC(=O)N2CCC[C@H]2C(=O)NCC(=O)N2CCC[C@H]2C(=O)NCC(=O)NCCCOCCOCCOCCCNC(=O)COCC(=O)N[C@@H](CCCC)C(=O)N[C@H]2CC(=O)NCCCC[C@@H](C(N)=O)NC(=O)[C@H](Cc3c[nH]c4ccccc34)NC(=O)[C@H](CCCNC(=N)N)NC(=O)[C@@H](Cc3ccc4ccccc4c3)NC(=O)[C@H](Cc3cnc[nH]3)NC2=O)NC(=O)[C@H](Cc2c[nH]c3ccccc23)NC(=O)[C@H](CCCNC(=N)N)NC(=O)[C@@H](Cc2ccc3ccccc3c2)NC(=O)[C@H](Cc2cnc[nH]2)NC1=O` yielded a Retention_time in data set [1] of 13.6 min.

For `CCCC[C@H](NC(=O)CNC(=O)[C@@H]1CCCN1C(=O)CNC(=O)[C@@H]1CCCN1C(=O)CNC(=O)[C@@H]1CCCN1C(=O)CNC(=O)[C@@H]1CCCN1C(=O)CNC(=O)[C@@H]1CCCN1C(=O)CNC(=O)[C@@H]1CCCN1C(=O)[C@H](Cc1c[nH]c2ccccc12)NC(=O)[C@H](CCCNC(=N)N)NC(=O)[C@@H](Cc1ccccc1)NC(=O)[C@H](Cc1cnc[nH]1)NC(=O)[C@H](CCC(=O)O)NC(=O)[C@H](CCCC)NC(=O)[C@H](CO)NC(C)=O)C(=O)N[C@H]1CC(=O)NCCCC[C@@H](C(N)=O)NC(=O)[C@H](Cc2c[nH]c3ccccc23)NC(=O)[C@H](CCCNC(=N)N)NC(=O)[C@@H](Cc2ccc3ccccc3c2)NC(=O)[C@H](Cc2cnc[nH]2)NC1=O`, the Retention_time in data set [1] came out at 12 min. Moreover, at Melanocortin receptor 4, the EC50 (commonly the concentration giving half of the maximal effect) worked out at 4.1 nM.

Consider `CCCC[C@H](NC(C)=O)C(=O)N[C@H]1CC(=O)NCCCC[C@@H](C(=O)N2CCC[C@H]2C(=O)NCC(=O)N2CCC[C@H]2C(=O)NCC(=O)N2CCC[C@H]2C(=O)NCC(=O)N2CCC[C@H]2C(=O)NCC(=O)N2CCC[C@H]2C(=O)NCC(=O)N2CCC[C@H]2C(=O)NCC(=O)N2CCC[C@H]2C(=O)NCC(=O)N2CCC[C@H]2C(=O)NCC(=O)N2CCC[C@H]2C(=O)NCC(=O)N2CCC[C@H]2C(=O)NCC(=O)N2CCC[C@H]2C(=O)NCC(=O)N2CCC[C@H]2C(=O)NCC(=O)N[C@@H](CCCC)C(=O)N[C@H]2CC(=O)NCCCC[C@@H](C(N)=O)NC(=O)[C@H](Cc3c[nH]c4ccccc34)NC(=O)[C@H](CCCNC(=N)N)NC(=O)[C@@H](Cc3ccc4ccccc4c3)NC(=O)[C@H](Cc3cnc[nH]3)NC2=O)NC(=O)[C@H](Cc2c[nH]c3ccccc23)NC(=O)[C@H](CCCNC(=N)N)NC(=O)[C@@H](Cc2ccc3ccccc3c2)NC(=O)[C@H](Cc2cnc[nH]2)NC1=O`, for which the Retention_time in data set [1] was 13.1 min.

In turn, `CCCC[C@H](NC(=O)CNC(=O)[C@@H]1CCCN1C(=O)CNC(=O)[C@@H]1CCCN1C(=O)CNC(=O)[C@@H]1CCCN1C(=O)CNC(=O)[C@@H]1CCCN1C(=O)CNC(=O)[C@@H]1CCCN1C(=O)CNC(=O)[C@@H]1CCCN1C(C)=O)C(=O)N[C@H]1CC(=O)NCCCC[C@@H](C(N)=O)NC(=O)[C@H](Cc2c[nH]c3ccccc23)NC(=O)[C@H](CCCNC(=N)N)NC(=O)[C@@H](Cc2ccc3ccccc3c2)NC(=O)[C@H](Cc2cnc[nH]2)NC1=O` displayed a Retention_time in data set [1] of 11.9 min.

`CCCC[C@H](NC(=O)CNC(=O)[C@@H]1CCCN1C(=O)CNC(=O)[C@@H]1CCCN1C(=O)CNC(=O)[C@@H]1CCCN1C(=O)CNC(=O)[C@@H]1CCCN1C(=O)CNC(=O)[C@@H]1CCCN1C(=O)CNC(=O)[C@@H]1CCCN1C(=O)CNC(=O)[C@@H]1CCCN1C(=O)CNC(=O)[C@@H]1CCCN1C(=O)CNC(=O)[C@@H]1CCCN1C(=O)CNC(=O)[C@@H]1CCCN1C(=O)CNC(=O)[C@@H]1CCCN1C(=O)CNC(=O)[C@@H]1CCCN1C(C)=O)C(=O)N[C@H]1CC(=O)NCCCC[C@@H](C(N)=O)NC(=O)[C@H](Cc2c[nH]c3ccccc23)NC(=O)[C@H](CCCNC(=N)N)NC(=O)[C@@H](Cc2ccc3ccccc3c2)NC(=O)[C@H](Cc2cnc[nH]2)NC1=O` displayed a Retention_time in data set [1] of 11.9 min.

Regarding `CCCC[C@H](NC(=O)CNC(=O)[C@@H]1CCCN1C(=O)CNC(=O)[C@@H]1CCCN1C(=O)CNC(=O)[C@@H]1CCCN1C(=O)CNC(=O)[C@@H]1CCCN1C(=O)CNC(=O)[C@@H]1CCCN1C(=O)CNC(=O)[C@@H]1CCCN1C(=O)CNC(=O)[C@@H]1CCCN1C(=O)CNC(=O)[C@@H]1CCCN1C(=O)CNC(=O)[C@@H]1CCCN1C(C)=O)C(=O)N[C@H]1CC(=O)NCCCC[C@@H](C(N)=O)NC(=O)[C@H](Cc2c[nH]c3ccccc23)NC(=O)[C@H](CCCNC(=N)N)NC(=O)[C@@H](Cc2ccc3ccccc3c2)NC(=O)[C@H](Cc2cnc[nH]2)NC1=O`, in data set [1], the Retention_time was determined as 11.9 min.

For `CCCC[C@H](NC(C)=O)C(=O)N[C@H]1CC(=O)NCCCC[C@@H](C(=O)NCCCOCCOCCOCCCNC(=O)COCC(=O)NCCCOCCOCCOCCCNC(=O)COCC(=O)N[C@@H](CCCC)C(=O)N[C@H]2CC(=O)NCCCC[C@@H](C(N)=O)NC(=O)[C@H](Cc3c[nH]c4ccccc34)NC(=O)[C@H](CCCNC(=N)N)NC(=O)[C@@H](Cc3ccc4ccccc4c3)NC(=O)[C@H](Cc3cnc[nH]3)NC2=O)NC(=O)[C@H](Cc2c[nH]c3ccccc23)NC(=O)[C@H](CCCNC(=N)N)NC(=O)[C@@H](Cc2ccc3ccccc3c2)NC(=O)[C@H](Cc2cnc[nH]2)NC1=O`, the Retention_time in data set [1] turned out to be 13.9 min.

Take `CCCC[C@H](NC(C)=O)C(=O)N[C@H]1CC(=O)NCCCC[C@@H](C(=O)NCCCOCCOCCOCCCNC(=O)COCC(=O)N[C@@H](CCCC)C(=O)N[C@H]2CC(=O)NCCCC[C@@H](C(N)=O)NC(=O)[C@H](Cc3c[nH]c4ccccc34)NC(=O)[C@H](CCCNC(=N)N)NC(=O)[C@@H](Cc3ccc4ccccc4c3)NC(=O)[C@H](Cc3cnc[nH]3)NC2=O)NC(=O)[C@H](Cc2c[nH]c3ccccc23)NC(=O)[C@H](CCCNC(=N)N)NC(=O)[C@@H](Cc2ccc3ccccc3c2)NC(=O)[C@H](Cc2cnc[nH]2)NC1=O`: in data set [1], the Retention_time turned out to be 14 min.

Compound `CCCC[C@H](NC(=O)COCC(=O)NCCCOCCOCCOCCCNC(=O)CNC(=O)[C@@H]1CCCN1C(=O)CNC(=O)[C@@H]1CCCN1C(=O)CNC(=O)[C@@H]1CCCN1C(=O)COCC(=O)NCCCOCCOCCOCCCNC(C)=O)C(=O)N[C@H]1CC(=O)NCCCC[C@@H](C(N)=O)NC(=O)[C@H](Cc2c[nH]c3ccccc23)NC(=O)[C@H](CCCNC(=N)N)NC(=O)[C@@H](Cc2ccc3ccccc3c2)NC(=O)[C@H](Cc2cnc[nH]2)NC1=O` came in with a Retention_time in data set [1] of 12.3 min.

As for `CCCC[C@H](NC(C)=O)C(=O)N[C@H]1CC(=O)NCCCC[C@@H](C(=O)N2CCC[C@H]2C(=O)NCC(=O)N2CCC[C@H]2C(=O)NCC(=O)N2CCC[C@H]2C(=O)NCC(=O)N2CCC[C@H]2C(=O)NCC(=O)N2CCC[C@H]2C(=O)NCC(=O)N2CCC[C@H]2C(=O)NCC(=O)N2CCC[C@H]2C(=O)NCC(=O)N2CCC[C@H]2C(=O)NCC(=O)N2CCC[C@H]2C(=O)NCC(=O)N[C@@H](CCCC)C(=O)N[C@H]2CC(=O)NCCCC[C@@H](C(N)=O)NC(=O)[C@H](Cc3c[nH]c4ccccc34)NC(=O)[C@H](CCCNC(=N)N)NC(=O)[C@@H](Cc3ccc4ccccc4c3)NC(=O)[C@H](Cc3cnc[nH]3)NC2=O)NC(=O)[C@H](Cc2c[nH]c3ccccc23)NC(=O)[C@H](CCCNC(=N)N)NC(=O)[C@@H](Cc2ccc3ccccc3c2)NC(=O)[C@H](Cc2cnc[nH]2)NC1=O`, the Retention_time in data set [1] came out at 13.2 min.

Consider `CCCC[C@H](NC(=O)COCC(=O)NCCCOCCOCCOCCCNC(C)=O)C(=O)N[C@H]1CC(=O)NCCCC[C@@H](C(N)=O)NC(=O)[C@H](Cc2c[nH]c3ccccc23)NC(=O)[C@H](CCCNC(=N)N)NC(=O)[C@@H](Cc2ccc3ccccc3c2)NC(=O)[C@H](Cc2cnc[nH]2)NC1=O`, for which the Retention_time in data set [1] was 12.5 min.

In turn, `CCCC[C@H](NC(=O)CNC(=O)[C@@H]1CCCN1C(=O)CNC(=O)[C@@H]1CCCN1C(=O)CNC(=O)[C@@H]1CCCN1C(=O)CNC(=O)[C@@H]1CCCN1C(=O)CNC(=O)[C@@H]1CCCN1C(=O)CNC(=O)[C@@H]1CCCN1C(=O)CNC(=O)[C@@H]1CCCN1C(=O)CNC(=O)[C@@H]1CCCN1C(=O)CNC(=O)[C@@H]1CCCN1C(=O)[C@H](Cc1c[nH]c2ccccc12)NC(=O)[C@H](CCCNC(=N)N)NC(=O)[C@@H](Cc1ccccc1)NC(=O)[C@H](Cc1cnc[nH]1)NC(=O)[C@H](CCC(=O)O)NC(=O)[C@H](CCCC)NC(=O)[C@H](CO)NC(C)=O)C(=O)N[C@H]1CC(=O)NCCCC[C@@H](C(N)=O)NC(=O)[C@H](Cc2c[nH]c3ccccc23)NC(=O)[C@H](CCCNC(=N)N)NC(=O)[C@@H](Cc2ccc3ccccc3c2)NC(=O)[C@H](Cc2cnc[nH]2)NC1=O` registered a Retention_time in data set [1] of 12 min. The concentration giving a half-maximal response (EC50) at Melanocortin receptor 4 stood at 2 nM.

Turning to `CCCC[C@H](NC(=O)COCC(=O)NCCCOCCOCCOCCCNC(=O)COCC(=O)NCCCOCCOCCOCCCNC(C)=O)C(=O)N[C@H]1CC(=O)NCCCC[C@@H](C(N)=O)NC(=O)[C@H](Cc2c[nH]c3ccccc23)NC(=O)[C@H](CCCNC(=N)N)NC(=O)[C@@H](Cc2ccc3ccccc3c2)NC(=O)[C@H](Cc2cnc[nH]2)NC1=O`, the Retention_time in data set [1] is 12.5 min.

The values are drawn from ChEMBL document CHEMBL3352573 (Bioorg Med Chem, 2014).
